Data reported in ChEMBL document CHEMBL1799918, “Growth inhibitory activities of oxyprenylated and non-prenylated naturally occurring phenylpropanoids in cancer cell lines” (Bioorg Med Chem Lett, 2011).

Legend:
[1] = Cytotoxicity against human U373 cells assessed as growth inhibition at MTT assay-related IC50 by quantitative video microscopy relative to control; assay type: functional, U-373MG ATCC
[2] = Induction of human U373 cell death assessed as morphological changes at MTT assay-related IC50 after 72 hrs by quantitative video microscopy; assay type: functional, U-373MG ATCC
[3] = Cytotoxicity against human U373 cells after 72 hrs by MTT assay; assay type: functional, cell-based, U-373MG ATCC; conditions: U373 MG
In short: (§1)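 MTT colorimetric assay on human cancer cell lines; IC50 growth inhibitory concentration determined in vitro for each compound.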

PC-3 = assay: Cytotoxicity against human PC3 cells after 72 hrs by MTT assay; assay type: functional, cell-based; conditions: PC-3, 72 h; in short: as §1
LoVo = assay: Cytotoxicity against human LoVo cells after 72 hrs by MTT assay; assay type: functional, cell-based; in short: as §1
A549 = assay: Cytotoxicity against human A549 cells after 72 hrs by MTT assay; assay type: functional, cell-based; conditions: A549, 72 h; in short: as §1
SK-MEL-28 = assay: Cytotoxicity against human SK-MEL-28 cells after 72 hrs by MTT assay; assay type: functional, cell-based; conditions: SK-MEL-28, 72 h; in short: as §1
[4] = Cytotoxicity against human OE21 cells after 72 hrs by MTT assay; assay type: functional, cell-based; conditions: OE21, 72 h; in short: as §1
[5] = Cytostatic activity against human U373 cells assessed as growth inhibition at MTT assay-related IC50 by quantitative video microscopy relative to control; assay type: functional, U-373MG ATCC

Compound	growth inhibition (GI) [1] [%]	Activity [2] [%]	IC50 [3] [µM]	IC50 (PC-3) [µM]	IC50 (LoVo) [µM]	IC50 (A549) [µM]	IC50 (SK-MEL-28) [µM]	IC50 [4] [µM]	growth inhibition (GI) [5] [%]
CC(=O)c1c(O)cc(OC/C=C(\C)CC/C=C(\C)CCC=C(C)C)cc1O	70	42	33	38	32	26	33	18	–
CC(C)=CCOc1ccc2ccc(=O)oc2c1O	–	–	> 100	> 100	92	> 100	> 100	> 100	–
COc1cc(C(=O)O)ccc1OCC=C(C)C	–	–	> 100	> 100	> 100	> 100	> 100	> 100	–
CC(=O)c1ccc(OCC=C(C)C)cc1O	–	–	> 100	> 100	> 100	> 100	> 100	> 100	–
CC(C)=CCC/C(C)=C/COc1cc(O)c2c(c1)C(=O)c1cc(C)cc(O)c1C2=O	90	100	18	30	14	32	40	> 100	–
COc1cc(/C=C/C=O)cc(OC)c1OCC=C(C)C	90	100	30	28	31	68	32	29	–
COc1cc(/C=C/C=O)ccc1OC/C=C(\C)CCC=C(C)C	80	26	7	24	12	5	28	34	–
COc1cc(/C=C/CO)cc(OC)c1OCC=C(C)C	–	–	> 100	> 100	> 100	> 100	> 100	> 100	–
COc1cc(/C=C/CO)ccc1OC/C=C(\C)CCC=C(C)C	80	41	25	21	27	29	31	23	–
COc1cc(/C=C/CO)cc(OC)c1O	–	–	> 100	> 100	> 100	> 100	> 100	80	–
CC(C)=CCC/C(C)=C/COc1ccc(/C=C/C(=O)O)cc1	–	–	> 100	> 100	> 100	> 100	> 100	> 100	–
COc1cc(/C=C/C(=O)O)ccc1OC/C=C(\C)CCC=C(C)C	–	–	> 100	> 100	> 100	> 100	> 100	> 100	–
COc1cc(/C=C/C=O)cc(OC)c1O	–	2	56	63	33	> 100	66	39	50
CC(=O)c1ccc(O)cc1O	–	–	> 100	> 100	97	> 100	> 100	45	–
CC(=O)c1c(O)cc(OC/C=C(\C)CCC=C(C)C)cc1O	80	15	29	48	35	34	40	34	–
CC(C)=CCOc1ccc(C(=O)/C=C/c2ccc(O)cc2)c(O)c1	70	17	87	> 100	57	66	> 100	58	–
CC(=O)c1ccc(OC/C=C(\C)CCC=C(C)C)cc1O	80	17	48	27	38	51	44	37	–
O=C(/C=C/c1ccccc1)c1ccc(O)cc1O [2',4'-DIHYDROXYCHALCONE]	–	–	> 100	> 100	81	> 100	75	49	–
CC(=O)c1c(O)cc(O)cc1O [2,4,6-TRIHYDROXYACETOPHENONE]	–	–	> 100	> 100	90	100	> 100	42	–

Compound	growth inhibition (GI) [1] [%]	Activity [2] [%]	IC50 [3] [µM]	IC50 (PC-3) [µM]	IC50 (LoVo) [µM]	IC50 (A549) [µM]	IC50 (SK-MEL-28) [µM]	IC50 [4] [µM]	growth inhibition (GI) [5] [%]
CC(C)=CCOc1ccc2ccc(=O)oc2c1 [7-PRENYLOXYCOUMARIN]	–	–	> 100	> 100	82	> 100	> 100	79	–
CC(C)=CCC/C(C)=C/COc1ccc2ccc(=O)oc2c1 [AURAPTENE]	90	58	82	65	66	82	87	58	–
COc1cc(/C=C/C(=O)O)ccc1OCC=C(C)C [BOROPINIC ACID]	–	–	> 100	> 100	> 100	> 100	> 100	> 100	–
COc1cc(/C=C/CO)ccc1O [CONIFERYL ALCOHOL]	80	26	97	84	64	85	> 100	60	–
COc1cc(/C=C/C=O)ccc1O [CONIFERYL ALDEHYDE]	–	13	28	35	23	59	33	29	50
CC(C)=CCOc1ccc(C(=O)/C=C/c2ccccc2)c(O)c1 [CORDOIN]	95	88	53	71	58	54	81	39	–
O=C(O)/C=C/c1ccc(O)cc1 [COUMARIC ACID]	–	–	> 100	> 100	82	> 100	> 100	66	–
Cc1cc(O)c2c(c1)C(=O)c1cc(O)cc(O)c1C2=O [EMODIN]	90	99	31	35	27	28	35	29	–
COc1cc(/C=C/C(=O)O)ccc1O [FERULATE]	–	–	> 100	> 100	95	> 100	> 100	68	–
O=C(/C=C/c1ccc(O)cc1)c1ccc(O)cc1O [ISOLIQUIRITIGENIN]	–	7	68	99	57	85	75	48	60
COc1c(OCC=C(C)C)ccc2ccc(=O)oc12 [LACINARTIN]	80	37	70	46	40	95	> 100	> 100	–
CC(C)=CCOc1cc(O)c2c(c1)C(=O)c1cc(C)cc(O)c1C2=O [MADAGASCIN]	80	95	5	6	8	20	7	10	–
COc1cc(/C=C/C=O)cc(OC)c1OC/C=C(\C)CCC=C(C)C [NELUMAL A]	80	100	8	39	23	71	26	27	–
COc1cc(/C=C/CO)cc(OC)c1OC/C=C(\C)CCC=C(C)C [NELUMOL A]	80	17	42	40	38	76	72	39	–
O=C(O)c1ccc(O)cc1 [PARABEN]	–	–	> 100	> 100	94	> 100	> 100	71	–
O=c1ccc2ccc(O)cc2o1 [UMBELLIFERONE]	–	–	> 100	> 100	97	> 100	> 100	33	–
CC(C)=CCC/C(C)=C/CC/C(C)=C/COc1ccc2ccc(=O)oc2c1 [UMBELLIPRENIN]	90	40	72	75	50	71	66	30	–
CC(C)=CCOc1ccc(C(=O)O)cc1 [VALENCIC ACID]	–	–	> 100	> 100	> 100	> 100	> 100	> 100	–
COc1cc(C(=O)O)ccc1O [VANILLIC ACID]	–	–	> 100	> 100	91	> 100	> 100	61	–
